Reference: ChEMBL document CHEMBL1126297, “Synthesis and evaluation of analogues of (Z)-1-(4-methoxyphenyl)-2-(3,4,5-trimethoxyphenyl)ethene as potential cytotoxic and antimitotic agents” (J Med Chem, 1992)

Experiments:
Type in all cases: functional
MCF7 = experiment: Cytotoxicity against human MCF-7 breast cancer cell line.; details: read-out: ED50 (the source's name)
Summary of the method: (§1)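 MTT colorimetric assay run in the Purdue Cell Culture Laboratory. Poorly water-soluble compounds were serially diluted in DMSO and added as 0.5 μL aliquots per well. Cells were incubated with compound for 6 days before MTT was added. […] The reported ED50 is the mean of two determinations.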

MLM = experiment: Cytotoxicity against human MLM melanoma cell line.; details: read-out: ED50 (the source's name); summary of the method: as §1
SK-MEL-5 = experiment: Compound was evaluated for cytotoxicity against human SKMEL-5 melanoma cell line.; details: read-out: ED50 (the source's name); summary of the method: as §1
A549 = experiment: Compound was evaluated for cytotoxicity against human A-549 non-small cell lung cancer cell line.; details: read-out: ED50 (the source's name); summary of the method: as §1
HT-29 = experiment: Cytotoxicity against human HT-29 colon cell line.; details: read-out: ED50 (the source's name); summary of the method: as §1
Bos taurus = species: Bos taurus; experiment: Inhibition of tubulin polymerization
Summary of the method: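 Bovine brain tubulin, purified to electrophoretic homogeneity, was preincubated at 37 °C with a range of compound concentrations and then chilled on ice. GTP was added and polymerization followed at 37 °C by turbidity at 350 nm. Extent was read at 20 min against two controls per experiment, and IC50 was determined graphically. Actives were run in ≥3 independent assays, inactives (IC50 > 40 μM) in ≥2.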

Row | IC50 (Bos taurus) [µM] | SMILES | EC50 (MCF7) [µM] | EC50 (MLM) [µM] | EC50 (SK-MEL-5) [µM] | EC50 (A549) [µM] | EC50 (HT-29) [µM]
1 | > 40 | COc1cc(CCc2ccc(OCCN(C)C)cc2)cc(OC)c1OC | 10.3 | > 25 | 11.4 | > 25 | 9.8
2 | > 40 | CCN(CC)CCOC(=O)/C(=C/c1cccc(OC)c1)c1cc(OC)c(OC)c(OC)c1 | 10.4 | > 25 | 6.7 | 7.7 | > 25
3 | 18 | COc1ccc(/C=C\c2ccc(OC)c(OC)c2)cc1 [7Z-3,4,4'-TRIMETHOXYSTILBENE] | > 25 | > 25 | > 25 | > 25 | > 25
4 | > 40 | CCCOc1ccc(CCc2cc(OC)c(OC)c(OC)c2)cc1 | 3.9 | 15 | 6.7 | 7.2 | 6.4
5 | 10 | CCOc1ccc(CCc2cc(OC)c(OC)c(OC)c2)cc1 | 0.19 | 0.27 | 0.17 | 0.19 | 0.18
6 | 7.9 | COc1ccc(CCc2cc(OC)c(OC)c(OC)c2)cc1 | 1.6 | 1.8 | 1.4 | 1.8 | 2.5
7 | > 40 | COc1ccc(C(O)c2cc(OC)c(OC)c(OC)c2)cc1 (stereo not drawn) | 1.9 | 16.8 | 1.5 | 1.5 | 1.2
8 | > 40 | COc1ccc2cc3n(c(=O)c2c1)CCc1c-3cc(OC)c(OC)c1OC | > 25 | > 25 | > 25 | > 25 | > 25
9 | > 40 | COc1ccc(/C=C\c2cc(OC)c(OCc3ccccc3)c(OC)c2)cc1 | 1.92 | > 25 | 0.61 | 1.04 | 0.95
10 | 2 | COc1cc(/C=C\c2ccc(C)cc2)cc(OC)c1OC | 0.024 | 0.0066 | 0.00083 | 0.00094 | 0.0023
11 | > 40 | CCN(CC)CCOc1ccc(CCc2cc(OC)c(OC)c(OC)c2)cc1 | 4.3 | > 25 | 8.5 | 6.8 | 5.2
12 | > 40 | COc1ccc(CC2NCCc3c2cc(OC)c(OC)c3OC)cc1 (stereo not drawn) | > 25 | > 25 | > 25 | 19.3 | 20.2
13 | > 40 | COc1cc(/C=C/c2ccc(C(C)(C)C)cc2)cc(OC)c1OC | > 25 | > 25 | > 25 | > 25 | > 25
14 | > 40 | COc1ccc(/C=C/c2cc(OC)c(OCc3ccccc3)c(OC)c2)cc1 | > 25 | > 25 | > 25 | > 25 | 17.8
15 | > 40 | COC(=O)C(Cc1cc(OC)c(OC)c(OC)c1)c1ccc(OC)cc1 (stereo not drawn) | > 25 | > 25 | > 25 | > 25 | > 25
16 | > 40 | COc1ccc(C(Cc2cc(OC)c(OC)c(OC)c2)C(=O)O)cc1 (stereo not drawn) | > 25 | > 25 | 7.4 | 14.3 | 9.4
17 | > 40 | COc1ccc(Cc2c3cc(OC)c(OC)c(OC)c3cc[n+]2C)cc1 | > 25 | > 25 | 2.1 | 19.5 | 20.5
18 | > 40 | COc1cccc(/C=C(/C(=O)O)c2cc(OC)c(OC)c(OC)c2)c1 | > 25 | > 25 | 0.05 | 0.025 | 0.12
19 | > 40 | COc1ccc(/C=C/c2cc(OC)c(OC(C)=O)c(OC)c2)cc1 | 19.4 | 21 | 10.2 | 16.4 | 11.7

Row | IC50 (Bos taurus) [µM] | SMILES | EC50 (MCF7) [µM] | EC50 (MLM) [µM] | EC50 (SK-MEL-5) [µM] | EC50 (A549) [µM] | EC50 (HT-29) [µM]
20 | 35 | CNC(=O)/C(=C/c1ccc(OC)cc1)c1cc(OC)c(OC)c(OC)c1 | 5 | 93 | 2.4 | 2.4 | 2.6
21 | 11 | COc1ccc(CC(C#N)c2cc(OC)c(OC)c(OC)c2)cc1 (stereo not drawn) | 1.4 | 1.6 | 4.1 | 9.6 | 7.5
22 | > 40 | COc1ccc(C(C#N)Cc2cc(OC)c(OC)c(OC)c2)cc1 (stereo not drawn) | 14.3 | 21.1 | 6.4 | 11.5 | 9.4
23 | > 40 | COc1cc(/C=C/c2ccc(SC)cc2)cc(OC)c1OC | 0.059 | 7.3 | 0.28 | 0.47 | 0.083
24 | > 40 | COc1ccc(C2Cc3cc(OC)c(OC)c(OC)c3C2=O)cc1 (stereo not drawn) | > 25 | > 25 | > 25 | > 25 | > 25
25 | > 40 | COc1ccc(/C=C/c2ccc(OC)c(OC)c2)cc1 | > 25 | > 25 | > 25 | 11.7 | > 25
26 | > 40 | COc1ccc(C2Cc3cc(OC)c(OC)c(OC)c3C2)cc1 (stereo not drawn) | > 25 | > 25 | 19.5 | > 25 | 12.8
27 | 3.4 | CCc1ccc(/C=C\c2cc(OC)c(OC)c(OC)c2)cc1 | 0.072 | 0.0075 | 0.00086 | 0.012 | 0.0027
28 | > 40 | CCCOc1ccc(/C=C/c2cc(OC)c(OC)c(OC)c2)cc1 | 12.5 | > 25 | > 25 | 9.2 | > 25
29 | > 40 | COC(=O)/C(=C/c1cccc(OC)c1)c1cc(OC)c(OC)c(OC)c1 | 1.3 | 15.5 | 1.5 | 1.3 | 0.7
30 | 24 | COc1ccc(/C=C\c2cc(OC)c(OC(C)=O)c(OC)c2)cc1 | > 25 | > 25 | 0.6 | 21.5 | 8.7
31 | 15 | COc1ccc(Cc2cc(OC)c(OC)c(OC)c2)cc1 | 1.9 | 1.3 | 1.2 | 1.5 | 1.3
32 | > 40 | COc1ccc(C(=O)c2nccc3c(OC)c(OC)c(OC)cc23)cc1 | > 25 | > 25 | > 25 | > 25 | > 25
33 | – | COc1ccc(/C=C\c2cc(OC)c(OC)c(OC)c2)cc1O [COMBRETASTATIN A4] | 0.0056 | 0.00043 | 0.00014 | 0.00032 | 0.01
34 | > 40 | COc1ccc(CC2c3cc(OC)c(OC)c(OC)c3CCN2C)cc1 (stereo not drawn) | 22.7 | > 25 | 8.8 | 11.4 | 9.7
35 | 6 | CCCOc1ccc(/C=C\c2cc(OC)c(OC)c(OC)c2)cc1 | 0.66 | 0.065 | 0.014 | 0.039 | 0.028
36 | 6.2 | COc1cc(/C=C\c2ccc(SC)cc2)cc(OC)c1OC | 0.0054 | 0.0033 | 4e-06 | 0.00019 | 1.8e-06
37 | > 40 | COc1ccc(C(=O)c2c3cc(OC)c(OC)c(OC)c3cc[n+]2C)cc1 | > 25 | > 25 | > 25 | > 25 | > 25

Row | SMILES | IC50 (Bos taurus) [µM] | EC50 (MCF7) [µM] | EC50 (MLM) [µM] | EC50 (SK-MEL-5) [µM] | EC50 (A549) [µM] | EC50 (HT-29) [µM]
38 | COc1cc2ccc3c(OC)cccc3c2c(OC)c1OC | > 40 | 14.6 | > 25 | 12 | > 25 | 9.3
39 | COc1cc(/C=C/c2ccc(C(C)C)cc2)cc(OC)c1OC | > 40 | 18.4 | > 25 | 11.1 | 9.8 | 6.8
40 | COc1ccc(/C=C/c2cc(OC)cc(OC)c2)cc1 [TRISMETHOXYRESVERATROL] | > 40 | 9.7 | > 25 | 0.88 | 7.5 | 6.9
41 | CCOc1ccc(/C=C/c2cc(OC)c(OC)c(OC)c2)cc1 | > 40 | 7.5 | – | 1.17 | – | 1.49
42 | COc1ccc(/C=C\c2cc(OC)c(OC)c(OC)c2)cc1 | 2.5 | – | 1.6 | 2.6 | – | 2.6
43 | COc1ccc2ccc3cc(OC)c(OC)c(OC)c3c2c1 | > 40 | > 25 | > 25 | 12.5 | > 25 | 1.1
44 | COc1cc(/C=C\c2ccc(C(C)C)cc2)cc(OC)c1OC | 12 | 1.4 | – | – | – | 2.4
45 | COc1cc2ccc3cccc(OC)c3c2c(OC)c1OC | > 40 | 1.8 | 21.4 | 1.3 | 5.7 | 1.9
46 | COc1ccc(/C=C\c2cc(OC)c(O[Si](C)(C)C(C)(C)C)c(OC)c2)cc1 | > 40 | > 25 | > 25 | > 25 | > 25 | 9
47 | CCOc1ccc(/C=C\c2cc(OC)c(OC)c(OC)c2)cc1 | 2.7 | 9.6 | – | 2.5 | 1.6 | 1.8
